In ChEMBL document CHEMBL1132709, “Novel cyclopropapyrroloindole derivative (AT-3510) bearing methoxycarbonyl and trifluoromethyl groups” (J Med Chem, 1999):
Converted amounts (≈) assume the structure as drawn.

System: Mus musculus
Test: In vivo antitumor activity (0.5 mg/Kg) is the measure of tumor growth inhibition of colon 26 murine […] cells.
Format: functional
In short: (§1)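 Colon 26 cells (10^6/mouse) inoculated sc into male CDF1 mice on day 0; drug given iv on day 7. Read-out is percentage tumor growth inhibition versus the untreated group.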

Structure (SMILES) | TGI
COC(=O)c1c(C(F)(F)F)[nH]c2c(O)cc3c(c12)[C@H](CCl)CN3C(=O)c1cc2cc(NC(=O)c3cc4c(OC)cccc4o3)ccc2[nH]1 (racemic) | 83%

System: Mus musculus
Test: In vivo concentration required to inhibit the Colon 26 murine […] cell growth by 50%
Format: functional

Structure (SMILES) | TGI50
COC(=O)c1c(C(F)(F)F)[nH]c2c(OC(=O)N3CCN(C)CC3)cc3c(c12)[C@H](CCl)CN3C(=O)c1cc2cc(NC(=O)c3cc4ccc(OC)cc4o3)ccc2[nH]1 | 0.108 mg/kg
COC(=O)c1c(C(F)(F)F)[nH]c2c(OC(=O)N3CCN(C)CC3)cc3c(c12)[C@H](CCl)CN3C(=O)c1cc2cc(NC(=O)c3cc4cc(OC)ccc4o3)ccc2[nH]1.Cl | 0.148 mg/kg
COC(=O)c1c(C(F)(F)F)[nH]c2c(OC(=O)N3CCN(C)CC3)cc3c(c12)[C@H](CCl)CN3C(=O)c1cc2cc(NC(=O)c3cc4c(OC)c(OC)c(OC)cc4cn3)ccc2[nH]1 | 0.13 mg/kg
COC(=O)c1c(C(F)(F)F)[nH]c2c(OC(=O)N3CCN(C)CC3)cc3c(c12)[C@H](CCl)CN3C(=O)c1cc2cc(NC(=O)c3cc4cc(OC)c(OC)c(OC)c4o3)ccc2[nH]1 | 0.0533 mg/kg

System: Mus musculus
Test: In vivo antitumor activity (0.125 mg/Kg) is the measure of tumor growth inhibition of colon 26 murine […] cells.
Format: functional
In short: as §1

Structure (SMILES) | TGI
COC(=O)c1c(C(F)(F)F)[nH]c2c(O)cc3c(c12)[C@H](CCl)CN3C(=O)c1cc2cc(NC(=O)c3cc4cc(OC)c(OC)c(OC)c4o3)ccc2[nH]1 (racemic) | 74%
COC(=O)c1c(C(F)(F)F)[nH]c2c(O)cc3c(c12)[C@H](CCl)CN3C(=O)c1cc2cc(NC(=O)c3cc4c(OC)cccc4cn3)ccc2[nH]1 (racemic) | 67%

System: Mus musculus
Test: In vivo antitumor activity (0.25 mg/Kg) is the measure of increase in life span of mice bearing P388 murine leukemia cells; 2/2 cured mice (>60-day survivors)
Format: functional, organism-based

Structure (SMILES) | ILS
COC(=O)c1c(C(F)(F)F)[nH]c2c1[C@@]13C[C@@H]1CN(C(=O)c1cc4cc(NC(=O)c5cc6ccccc6o5)ccc4[nH]1)C3=CC2=O (racemic) | 2/2 cured mice (>60-day survivors)

System: Mus musculus
Test: In vivo antitumor activity (0.25 mg/Kg) is the measure of tumor growth inhibition of colon 26 murine […] cells.
Format: functional
In short: as §1

Structure (SMILES) | TGI
COC(=O)c1c(C(F)(F)F)[nH]c2c(O)cc3c(c12)[C@H](CCl)CN3C(=O)c1cc2cc(NC(=O)c3cc4cc(OC)ccc4cn3)ccc2[nH]1 (racemic) | 90%
COC(=O)c1c(C(F)(F)F)[nH]c2c(O)cc3c(c12)[C@H](CCl)CN3C(=O)c1cc2cc(NC(=O)c3cc4cccc(OC)c4cn3)ccc2[nH]1 (racemic) | 90%
COC(=O)c1c(C(F)(F)F)[nH]c2c(O)cc3c(c12)[C@H](CCl)CN3C(=O)c1cc2cc(NC(=O)c3cc4cc(OC)c(OC)c(OC)c4[nH]3)ccc2[nH]1 (racemic) | 83%
COC(=O)c1c(C(F)(F)F)[nH]c2c(O)cc3c(c12)[C@H](CCl)CN3C(=O)c1cc2cc(NC(=O)c3cc4ccc(OC)cc4cn3)ccc2[nH]1 | 82%
COC(=O)c1c(C(F)(F)F)[nH]c2c(O)cc3c(c12)[C@H](CCl)CN3C(=O)c1cc2cc(NC(=O)c3cc4ccccc4cn3)ccc2[nH]1 (racemic) | 82%

System: not listed separately
Test: Ratio between max dose within 10% body weight loss and tumor growth inhibition
Format: functional
In short: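 Ratio of maximum dose within 10% body weight loss to the dose giving 50% tumor growth inhibition, in sc Colon 26-bearing mice dosed iv.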

Structure (SMILES) | Ratio
COC(=O)c1c(C(F)(F)F)[nH]c2c(OC(=O)N3CCN(C)CC3)cc3c(c12)[C@H](CCl)CN3C(=O)c1cc2cc(NC(=O)c3cc4ccc(OC)cc4o3)ccc2[nH]1 | 4.6
COC(=O)c1c(C(F)(F)F)[nH]c2c(OC(=O)N3CCN(C)CC3)cc3c(c12)[C@H](CCl)CN3C(=O)c1cc2cc(NC(=O)c3cc4cc(OC)ccc4o3)ccc2[nH]1.Cl | 6.8
COC(=O)c1c(C(F)(F)F)[nH]c2c1[C@@]13C[C@@H]1CN(C(=O)c1cc4cc(NC(=O)c5cc6ccccc6o5)ccc4[nH]1)C3=CC2=O | 4.3
COC(=O)c1c(C(F)(F)F)[nH]c2c(OC(=O)N3CCN(C)CC3)cc3c(c12)[C@H](CCl)CN3C(=O)c1cc2cc(NC(=O)c3cc4c(OC)c(OC)c(OC)cc4cn3)ccc2[nH]1 | 3.9
COC(=O)c1c(C(F)(F)F)[nH]c2c(OC(=O)N3CCN(C)CC3)cc3c(c12)[C@H](CCl)CN3C(=O)c1cc2cc(NC(=O)c3cc4cc(OC)c(OC)c(OC)c4o3)ccc2[nH]1 | 4.5
COC(=O)c1c(C(F)(F)F)[nH]c2c(OC(=O)N3CCN(C)CC3)cc3c(c12)[C@H](CBr)CN3C(=O)c1cc2cc(OC)c(OC)c(OC)c2[nH]1 | 11.7

System: Mus musculus
Test: In vivo antitumor activity is the measure of tumor growth inhibition of Colon 26 murine […] cells.
Format: functional
In short: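 Colon 26 cells (10^6/mouse) inoculated sc into male CDF1 mice on day 0; single iv dose on day 7. Tumor growth inhibition expressed as percentage versus untreated group.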

Structure (SMILES) | TGI
COC(=O)c1c(C(F)(F)F)[nH]c2c(OC(=O)N3CCN(C)CC3)cc3c(c12)[C@H](CCl)CN3C(=O)c1cc2cc(NC(=O)c3cc4ccc(OC)cc4o3)ccc2[nH]1 | 89%
COC(=O)c1c(C(F)(F)F)[nH]c2c(OC(=O)N3CCN(C)CC3)cc3c(c12)[C@H](CCl)CN3C(=O)c1cc2cc(NC(=O)c3cc4cc(OC)ccc4o3)ccc2[nH]1.Cl | 86%
COC(=O)c1c(C(F)(F)F)[nH]c2c(OC(=O)N3CCN(C)CC3)cc3c(c12)[C@H](CCl)CN3C(=O)c1cc2cc(NC(=O)c3cc4c(OC)c(OC)c(OC)cc4cn3)ccc2[nH]1 | 89%
COC(=O)c1c(C(F)(F)F)[nH]c2c(OC(=O)N3CCN(C)CC3)cc3c(c12)[C@H](CCl)CN3C(=O)c1cc2cc(NC(=O)c3cc4cc(OC)c(OC)c(OC)c4o3)ccc2[nH]1 | 90%

System: HeLa
Test: Concentration required to inhibit the growth of HeLaS3 human uterine cervix carcinoma cells by 50%
Format: functional, cell-based

Structure (SMILES) | IC50
COC(=O)c1c(C(F)(F)F)[nH]c2c(O)cc3c(c12)[C@H](CCl)CN3C(=O)c1cc2c(OC)c(OC)c(OC)cc2[nH]1 (racemic) | 32 ng/mL (≈ 55 nM)
COC(=O)c1c(C(F)(F)F)[nH]c2c(O)cc3c(c12)[C@H](CCl)CN3C(=O)c1cc2cc(NC(=O)c3cc4cc(OC)c(OC)c(OC)c4o3)ccc2[nH]1 (racemic) | 0.17 ng/mL (≈ 0.229 nM)
COC(=O)c1c(C(F)(F)F)[nH]c2c(O)cc3c(c12)[C@H](CCl)CN3C(=O)c1cc2cc(OC)c(OC)c(OC)c2[nH]1 (racemic) | 0.25 ng/mL (≈ 0.43 nM)
COC(=O)c1c(C(F)(F)F)[nH]c2c(O)cc3c(c12)[C@H](CCl)CN3C(=O)c1cc2cc(NC(=O)c3cc4cc(OC)ccc4cn3)ccc2[nH]1 (racemic) | 0.18 ng/mL (≈ 0.26 nM)
COC(=O)c1c(C(F)(F)F)[nH]c2c(O)cc3c(c12)[C@H](CCl)CN3C(=O)c1cc2cc(NC(=O)c3cc4c(OC)cccc4cn3)ccc2[nH]1 (racemic) | 0.2 ng/mL (≈ 0.289 nM)
COC(=O)c1c(C(F)(F)F)[nH]c2c(O)cc3c(c12)[C@H](CCl)CN3C(=O)c1cc2cc(NC(=O)c3cc4cccc(OC)c4cn3)ccc2[nH]1 (racemic) | 0.51 ng/mL (≈ 0.737 nM)
COC(=O)c1c(C(F)(F)F)[nH]c2c(O)cc3c(c12)[C@H](CCl)CN3C(=O)c1cc2cc(NC(=O)c3cc4cc(OC)c(OC)c(OC)c4[nH]3)ccc2[nH]1 (racemic) | 0.2 ng/mL (≈ 0.27 nM)
COC(=O)c1c(C(F)(F)F)[nH]c2c(O)cc3c(c12)[C@H](CCl)CN3C(=O)c1cc2cc(NC(=O)c3cc4ccc(OC)cc4cn3)ccc2[nH]1 | 0.11 ng/mL (≈ 0.159 nM)
COC(=O)c1c(C(F)(F)F)[nH]c2c(O)cc3c(c12)[C@H](CCl)CN3C(=O)c1cc2cc(NC(=O)c3cc4c(OC)cccc4o3)ccc2[nH]1 (racemic) | 0.87 ng/mL (≈ 1.28 nM)
COC(=O)c1c(C(F)(F)F)[nH]c2c(O)cc3c(c12)[C@H](CCl)CN3C(=O)c1cc2cc(NC(=O)c3cc4ccccc4cn3)ccc2[nH]1 (racemic) | 0.24 ng/mL (≈ 0.363 nM)
